Assay outcomes as filed in PubChem BioAssay.
Fh CTSL1 inh: counter-screen for PFM18AAP inhibitors: inhibitors of F. hepatica cathepsin L1 | recombinant F. hepatica cathepsin L1, Z-Leu-Arg-MCA fluorescence | inhibition, % at 5.96 µM | actives 0.49% (n = 300,000) | AID 1906;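 active means inhibition above the mean of all tested compounds plus 3 SD, set per screening campaign, cut at about 17% in these data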
PfM18AAP inh: PfM18AAP enzyme inhibition; inhibition, % at 7.35 µM; actives 1.2% (n = 290,000); recombinant PfM18AAP, H-Glu-NHMec fluorogenic cleavage; AID 1822;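 active means inhibition above the campaign mean inhibition over all tested compounds plus 3 SD, cut at about 28% in these data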
VIM-2 inh: inhibitors of Pseudomonas aeruginosa VIM-2 metallo-beta-lactamase | purified VIM-2, nitrocefin hydrolysis, epi-absorbance fluorescence | inhibition, % at 5.6 µM | actives 0.89% (n = 290,000) | AID 1527;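 active means inhibition above the mean of all tested compounds plus 3 SD, cutoff set per screening run, cut at about 7.5% in these data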;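 further: red hydrolysis product quenches plate fluorescence so inhibitors raise well fluorescence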
IMP-1 inh: inhibitors of Pseudomonas aeruginosa IMP-1 metallo-beta-lactamase; purified IMP-1, nitrocefin hydrolysis, epi-absorbance fluorescence; actives 0.45% (n = 290,000); AID 1556; inhibition, % at 5.6 µM;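 active means inhibition above the mean plus 3 SD of all compounds in the same screening run, cut at about 4.5% in these data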
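assay system = purified recombinant IMP-1 metallo-beta-lactamase enzyme | schedule = 15 min preincubation plus 25 min reaction at 25 °C | signal = Epi-absorbance fluorescence, 480 nm excitation, 530 nm emission | read-out basis = percent inhibition from optical density relative to buffer-blank wells | controls = IMP-1 with DMSO as 0%, enzyme-free DMSO as 100%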
Of the large screens only hits and unclear results are named; the others gave an inactive call. The list is not random: actives were taken first. Their share in the collection is about 2.7%.

C=CCNC(=O)C1CCC(=O)N1S(=O)(=O)c1ccc(C)cc1 (stereo not given)	none
CC(C)C(CO)NC(=O)CC(=O)NC(CO)C(C)C (stereo not given)	none
Cc1ccc(C(=O)N/N=C2/NC(=O)CC(C(=O)Nc3ccccc3)S2)cc1 (stereo not given)	none
COc1cc(OC)cc(-c2n[nH]c(=S)n2-c2ccc3c(c2)OCO3)c1	PfM18AAP inh 31.7, VIM-2 inh 8.7
CCOc1ccc(NC(=O)N2CCC(C(N)=O)(N3CCCCC3)CC2)cc1	PfM18AAP inh 28.4
CCN(CC)CCNC(=O)c1ccc(NC(=O)C2CC(=O)N(c3ccc4c(c3)OCCO4)C2)cc1 (stereo not given)	none (no result: PfM18AAP inh, VIM-2 inh, IMP-1 inh)
CCOc1ccccc1-n1c(SCC(=O)N(CC)CC)nnc1-c1ccccn1	IMP-1 inh 5.7
Oc1ccc(N=Nc2ccccc2-c2nn[nH]n2)c(O)c1	PfM18AAP inh 33.9
CSCCC(NS(=O)(=O)c1ccccc1F)C(=O)NC(C)c1ccccc1 (stereo not given)	none
O=C(c1cc2c(=O)oc3ccccc3c2s1)N1CCOCC1	none
c1ccc2nc(-c3ccc(N4CCOCC4)cc3)ccc2c1	none
Cc1ccc(NCC(=O)Nc2c(C)n(C)n(-c3ccccc3)c2=O)cc1S(=O)(=O)N(C)C	none
CCN1CCN(C2=C(NS(=O)(=O)c3ccc(Br)cc3)C(=O)c3ccccc3C2=O)CC1	Fh CTSL1 inh 20
Cc1cccc(-n2ccnc2SCC(=O)N2CCCc3ccccc32)c1C	none
O=C(COC(=O)c1ccc2c(c1)C(=O)N(Cc1ccncc1)C2=O)Nc1cccc2ccccc12	Fh CTSL1 inh 18.6
Cc1c(N=NC2=C(O)CCCC2=O)c(=O)n(-c2ccccc2)n1C	PfM18AAP inh 31.7
COc1cc(Br)c(C(=O)c2nccc3cc(OC)c(OC)cc23)cc1OC	Fh CTSL1 inh 103.0
Cc1ccc(S(=O)(=O)N(CC(O)CN2C(=O)NC(C)(C)C2=O)c2ccccc2)cc1 (stereo not given)	none
COc1ccc(-c2n[nH]c3c2CN(C(=O)c2ccc(OC)c(OC)c2)CC3)cc1	Fh CTSL1 inh 34.0
Nc1nc2c3ccccc3nc(C3CC3)n2n1	VIM-2 inh 8.2
COC(=O)C(Cc1ccccc1)NC(=O)CCNC(=O)c1ccc(Br)cc1 (stereo not given)	none
CCCCNC(=O)c1cn(CC)c2ccc(S(=O)(=O)N3CCCC3)cc2c1=O	none
Cc1ccc(CN2CCN(Cc3cccn3-c3ccccn3)CC2CCO)cc1 (stereo not given)	none
CNC(=O)c1c(C)[nH]c(=S)c(C#N)c1-c1ccco1	IMP-1 inh 18
NC(=S)c1cc2cc(Cl)ccc2oc1=O	IMP-1 inh 7.0
O=C(NCCC1=CCCCC1)c1ccc2c(c1)N(Cc1ccccc1)C(=O)CS2	none
O=C(COc1ccc2c3c(c(=O)oc2c1)CCC3)N1CCCC1	VIM-2 inh 9.8
CCN1CCN(c2ccc(NC(=O)c3ccc4c(c3)OCO4)cc2)CC1	VIM-2 inh 9.3
COc1ccc(N2CCN(CCNC(=O)CCNS(=O)(=O)c3cccs3)CC2)cc1	none
CCCCOc1ccc(C(=O)Nc2ccc(N3CCN(C)CC3)cc2)cc1	none
CCOC(=O)c1c(N)sc2c1CCN(CCc1ccccc1)C2	PfM18AAP inh 29
Brc1ccc(-n2cccc2/C=N/n2cnnc2)cc1	PfM18AAP inh 31.4
Cc1ccc(N2C(=O)c3cccc4c(N)ccc(c34)C2=O)c2cccnc12	IMP-1 inh 5.7
CC(NC(=O)C(=O)N1CCOCC1)C(c1cccs1)N1CCN(c2ccc(F)cc2)CC1 (stereo not given)	Fh CTSL1 inh 26
CSc1nc(C)c2c(n1)N(c1ccc(F)cc1)CC2	none
CN(C)c1cc(-c2ccc(Cl)c(Cl)c2)oc(=O)c1Cl	IMP-1 inh 5.4
Cc1ccc(C(C(=O)NC2CCCC2)N2CCc3ccccc32)cc1 (stereo not given)	none
CN1C(=O)C(Cl)(Cl)C(=O)c2ccccc21	PfM18AAP inh 38.2 (no result: Fh CTSL1 inh)
CCn1cc(C(=O)NCCc2ccccc2)c(=O)c2cc(S(=O)(=O)N3CCCC3)ccc21	Fh CTSL1 inh 17
COC(=O)c1cc(S(=O)(=O)NCC2CCN(Cc3cccc(Cl)c3)CC2)c[nH]1	none
COc1ccc(-c2ccc(OC)cc2C(=O)O)cc1	none
CCN(CC)CC(=O)n1c2c(c3ccccc31)CCCC2	VIM-2 inh 11.9
O=C(NCCCn1ccnc1)C(=O)NCC1OCCN1S(=O)(=O)c1ccc(Cl)cc1 (stereo not given)	none
COc1cc(C2OCC3C(c4ccc(OC5OC(CO)C(O)C(O)C5O)c(OC)c4)OCC23)ccc1O (stereo not given)	PfM18AAP inh 41
CC(OC(=O)c1ccc(-c2ccc([N+](=O)[O-])cc2)o1)C(=O)NC(N)=O (stereo not given)	none
COc1ccc(NC(=O)CC(C)n2ccnc2)cc1 (stereo not given)	none
O=C(NCc1ccco1)C1CCCN(c2nnc(-n3cccc3)s2)C1 (stereo not given)	none
Cn1c(=O)c(=O)n(C)c2cc(S(=O)(=O)CCC(=O)Nc3ccc(C(F)(F)F)cc3)ccc21	Fh CTSL1 inh 17.4
